FXN GAA850 act: frataxin GAA850 promoter activation; hit rate 0.56% among 360,000; activation, % at 6 µM; HEK293 lucGAA850 FXN promoter luciferase reporter, 24 h; percent of 10 µM SAHA response;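 active means activation above the average of all compounds screened plus 3 SD, cutoff fixed separately per campaign, cut at about 7.5% in these data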;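 further: 0% = DMSO wells and 100% = 10 µM SAHA wells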
XBP1 UPR activ: adaptive UPR (XBP1) activation; activation, % at 20 µM; hit rate 0.33% among 330,000; CHO-XBP1 luciferase reporter, IRE1-XBP1 UPR activation, luminescence; percent of tunicamycin response, DMSO as zero;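 active means versus positive control, 20 µM dose yields 30% or more activation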;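 further: 100% = tunicamycin at 10 µg/mL and 0% = DMSO only wells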
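Material: CHO cell line with stable XBP1 luciferase reporter; buffer or medium: F12 medium containing 10% fetal bovine serum; compound: single point, 20 µM final compound, 1% DMSO; incubation: 6 h treatment, 37 °C; measured by: glow luminescence from Steady-Glo reagent; evaluation: activation, % of tunicamycin; control set: tunicamycin high, DMSO low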
CHOP inhibitor: inhibitors of CHOP induction in ER stress response; inhibition, % at 10 µM; hit rate 3.8% among 220,000; AID 2732; CHO-K1 CHOP-promoter luciferase, tunicamycin-induced, 15-18 h;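 active means compounds that reduced the stress-induced luciferase reporter signal by more than about 70% of percent inhibition, limit read from the data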;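 further: 0% = tunicamycin plus vehicle and 100% = wells without tunicamycin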
CHOP UPR activ: activators of apoptotic arm of unfolded protein response (CHOP) | hit rate 0.34% among 330,000 | CHO-CHOP luciferase reporter, UPR activation, luminescence; percent of tunicamycin response over DMSO baseline | activation, % at 10 µM | AID 449763;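 active means at 10 µM dose, activation of 40% or more, normalized to positive control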;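 further: 100% = tunicamycin at 10 µg/mL and 0% = DMSO alone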
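measured by = luciferase luminescence | assay system = CHO-CHOP cells, stable luciferase reporter of PERK-eIF2a-CHOP signalling | amount = 500 reporter cells seeded per well | timing = 6 h compound exposure at 37 °C after overnight seeding | controls = positive tunicamycin 10 µg/mL, negative DMSO alone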
UPR CHOP confirm: apoptotic UPR (CHOP) activation, confirmed; CHO-CHOP cells, CHOP-luciferase reporter luminescence; percent of tunicamycin response, DMSO as zero; hit rate 64% among 1,000; AID 463112; activation, % at 10 µM; shares compounds with CHOP UPR activ; in the data active means activation above about 33%;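 further: 0% = DMSO wells and 100% = tunicamycin 10 µg/mL wells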
Active calls of the source: *; x = no result shown. Many of the other results were omitted from the sample, so hits are more common in it than they were.

SMILES	FXN GAA850 act	XBP1 UPR activ	CHOP inhibitor	CHOP UPR activ	UPR CHOP confirm
Cc1ccc(CSc2nc3ccccc3cc2C=O)cc1	6	27	-7	2	x
CC1(C(=O)NS(=O)(=O)c2ccccc2Cl)CCN1C(=O)c1ccccc1 (configuration not stated)	0	x	x	x	x
Cc1ccc(SC(=O)c2c(C)noc2-c2cc(C)on2)cc1	4	-4	18	57*	18
CCCNC(=O)c1cc(C2CCCN(C(=O)c3ccc4ccccc4c3)C2)on1 (configuration not stated)	1	x	x	x	x
CC(OC(=O)c1c[nH]c2ccccc12)C(=O)N1CCCC1 (configuration not stated)	0	-1	x	90*	-1
CCOc1ccc(OCc2ccc(C(=O)N3CCCC3)o2)cc1	4	-3	-47	2	x
COc1cc(/C=N/NC(N)=S)cc(Br)c1OCc1ccccc1F	-2	26	32	52*	12
O=C(O)c1ccccc1C(=O)OCC1CCC(=NO)CC1 (configuration not stated)	1	x	x	x	x
Cc1ccc(/C=C/C(=O)N2CC(C)CC(C)C2)o1 (configuration not stated)	5	0	18	68*	2
CC1(C)CC(=O)C2=C(C1)Oc1nc3ccccc3cc1C2C(C#N)C#N (configuration not stated)	-1	-5	63	63*	34*
COc1cccc(C(C)(O)c2nc(-c3cccc(C#N)c3)cs2)c1 (configuration not stated)	-2	x	x	x	x
COCc1ccc(O)c2ncccc12	0	37*	82*	43*	73*
CCOC(=O)C(=Cc1ccc(F)cc1)C(=O)OCC	x	-7	51	122*	140*
CCOC(=O)C(=Cc1ccc(-n2ccnc2)cc1)C(=O)OCC	-3	-4	1	188*	142*
COc1cc(CNc2ccc3[nH]c(=O)[nH]c3c2)cc(Br)c1OCc1ccccc1F	4	2	x	83*	46*
O=C(NCCOc1ccc(F)cc1)C1CCC(=O)N(Cc2ccc(Cl)cc2)C1 (configuration not stated)	0	x	x	x	x
COc1ccc(-c2csc3nc(-c4cccnc4)nc(Cl)c23)cc1OC	1	4	55	-1	x
CCOc1ccc(OCC(=O)OCC(=O)Nc2ccccc2C#N)cc1	1	0	x	0	x
COC(=O)C1=C(C)N(c2ccc(C)c(C)c2)/C(=C/c2cccs2)C1=O	-3	15	10	90*	50*
Cc1cc(NC(=O)CSc2nc3ccccc3c(=O)n2Cc2ccccc2)no1	-2	-2	34	0	x
CC1(C)Cc2c(sc(NC(=O)COc3cccc4ccccc34)c2C#N)C(C)(C)N1	1	25	17	54*	19
CNc1cccc(-c2ccccc2CO)n1	0	x	x	x	x
Cc1ccc(S(=O)(=O)Nc2cccc3ncccc23)s1	-17	-6	x	219*	10
CN1CCN(Cc2cc(COCc3ccccc3)c3cccnc3c2O)CC1	2	26	x	131*	54*
Cc1ccccc1Oc1nc(-c2ccccn2)nc2ccccc12	1	18	4	49*	8
SMILES	FXN GAA850 act	XBP1 UPR activ	CHOP inhibitor	CHOP UPR activ	UPR CHOP confirm
CCCS(=O)(=O)NC(=O)C1(C)CCN(C(=O)c2ccc3ccccc3n2)C1 (configuration not stated)	2	x	x	x	x
O=C(C#Cc1cccc([N+](=O)[O-])c1)c1ccccc1	0	-5	108*	134*	188*
O=C1C(=O)c2c(C(=O)c3ccccc3)coc2-c2ccccc21	-4	23	52	48*	30
CSc1ccccc1NC(=O)CN(C)C(=O)COc1cccc2cccnc12	3	13	x	48*	12
Cc1ccc2c(c1)c1c3n2CCN(C(=O)CN2CCN(C)CC2)C3CCC1 (configuration not stated)	4	-1	12	3	x
COc1cccc(NC(=O)C2(C)CCN2C(=O)Cc2cccc3ccccc23)c1 (configuration not stated)	2	x	x	x	x
CC1(C(=O)NS(=O)(=O)c2ccccc2Cl)CCN1C(=O)CC1CC1 (configuration not stated)	1	x	x	x	x
CCOc1cc(/C=C(\C#N)C(=O)Nc2ccccn2)ccc1O	1	3	x	3	x
O=C(Nc1cccc(C(F)(F)F)c1)Nc1nnc([C@@H]2C[C@H](O)[C@@H](CO)O2)s1	-3	x	x	x	x
CSc1nnc(NC(=O)c2nc(S(=O)(=O)Cc3ccccc3)ncc2Cl)s1	-3	-8	x	56*	61*
CCc1nc2c(OCc3cccc(Cl)c3)cccn2c1N(C)C(=O)C1CC1	1	x	x	x	x
Oc1ccc(CN2CCN(Cc3ccccc3)CC2)c2cccnc12	1	27	-10	71*	94*
N#CC1=C(N)OC2=C(CC/C2=C\c2ccccc2)C1c1ccccc1 (configuration not stated)	-1	3	58	104*	180*
CN=C1SC(CC(=O)Nc2cccc(C(F)(F)F)c2)C(=O)N1C (configuration not stated)	1	-4	18	-1	x
COc1cccc(C(O)c2nc(-c3ccc(OC)nc3)cs2)c1 (configuration not stated)	-1	x	x	x	x
CC1(c2ccc3noc(-c4cccc(F)c4)c3c2)OCCO1	-1	-2	38	1	x
O=C(Cn1cc(/C=C\[N+](=O)[O-])c2ccccc21)Nc1ccccc1	2	11	-31	61*	115*
CCCNC(=O)C1(C)CCN(C(=O)COc2ccc(Cl)cc2Cl)C1 (configuration not stated)	1	x	x	x	x
CCCCN(C=O)c1c(CC)nc2ccc(C(=O)N3CCN(S(=O)(=O)CC)CC3)cn12	1	x	x	x	x
O=C(c1ccc(Br)cc1)C(CN1CCOCC1)c1ccccc1 (configuration not stated)	2	0	x	105*	137*
COc1ccccc1NC(CC(=O)c1ccccc1)C(=O)OCC(=O)c1ccc(C)cc1 (configuration not stated)	4	-2	12	3	x
Nc1ncnc2c1ncn2[C@@H]1O[C@H](C(=O)NC2CC2)[C@H](O)C1O (some centres not stated)	x	x	-19	x	x
COc1ccc(-c2cn3cc(C(F)(F)F)cc(Cl)c3n2)cc1	0	-1	13	4	x
C[C@H](CO)N1C[C@H](C)[C@@H](CN(C)Cc2ccc(C(=O)O)cc2)Oc2ncc(Br)cc2C1=O	-1	x	x	x	x
Cc1ccc(NC(=O)Cn2ncc(Cl)c(Cl)c2=O)cc1S(=O)(=O)N1CCCCC1	2	-8	x	88*	57*
OC[C@H]1O[C@@H](c2nc(-c3ccc(Br)cc3)no2)C[C@@H]1O	3	x	x	x	x
Cc1ccc(Nc2cc(C)nn2-c2nc(C)cc(C)n2)cc1	0	30*	-88	79*	6
Cc1nc([N+](=O)[O-])c(Br)n1CC(=O)c1ccc(Br)cc1	0	-3	-31	75*	43*
Cc1oc2c(c1C(=O)c1ccccc1)C(=O)C(=O)c1ccccc1-2	-1	-1	x	67*	-2
NC(Cc1ccc(C(F)(F)F)cc1)c1csc(Nc2nccc(C(F)(F)F)n2)n1 (configuration not stated)	0	x	x	x	x

Screens (PubChem)
